According to ChEMBL document CHEMBL1255491, “Altered growth, pigmentation, and antimicrobial susceptibility properties of Staphylococcus aureus due to loss of the major cold shock gene cspB” (2010):
≈ marks a conversion by molar mass, not a printed value.

How the values were obtained:
Format in all cases: functional
[1] = test system: Staphylococcus aureus; experiment: Antimicrobial activity against methicillin-resistant Staphylococcus aureus COL grown at 37 degC and measured at 15 degC by Etest
In short: (§1)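 Strain COL was grown in TSB at 37°C to mid-log phase, split into equal halves, and kept 1 h at 37°C (control) or 15°C (cold shock). Etest strips for daptomycin, gentamicin or trimethoprim-sulfamethoxazole were then applied per the manufacturer.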

[2] = test system: Staphylococcus aureus; experiment: Antimicrobial activity against Staphylococcus aureus BD2 harboring wild-type cspB gene by Etest
In short: (§2)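 MIC by Etest strip (daptomycin, gentamicin, teicoplanin, trimethoprim-sulfamethoxazole), following the manufacturer's protocol with changes. Inoculum came from cells grown in TSB at 37°C for at least 20 h.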

[3] = test system: Staphylococcus aureus; experiment: Antimicrobial activity against methicillin-resistant Staphylococcus aureus COL grown at 15 degC and measured at 37 degC by Etest; in short: as §1
[4] = test system: Staphylococcus aureus; experiment: Antimicrobial activity against methicillin-resistant Staphylococcus aureus COL grown at 37 degC and measured at 37 degC by Etest; in short: as §1
[5] = test system: Staphylococcus aureus; experiment: Antimicrobial activity against methicillin-resistant Staphylococcus aureus isolate COL by Etest; in short: as §2
[6] = test system: Staphylococcus aureus; experiment: Antimicrobial activity against methicillin-resistant Staphylococcus aureus COL grown at 15 degC and measured at 15 degC by Etest
[7] = test system: Staphylococcus aureus; experiment: Antimicrobial activity against Staphylococcus aureus BD1 harboring aphA-3 insertion in cspB gene by Etest; in short: as §2
[8] = test system: Staphylococcus aureus; experiment: Ratio of MIC for methicillin-resistant Staphylococcus aureus COL grown at 15 degC and measured at 37 degC to MIC for methicillin-resistant Staphylococcus aureus COL grown at 15 degC and measured at 15 degC by Etest
[9] = test system: Staphylococcus aureus; experiment: Ratio of MIC for methicillin-resistant Staphylococcus aureus COL grown at 37 degC and measured at 37 degC to MIC for methicillin-resistant Staphylococcus aureus COL grown at 37 degC and measured at 15 degC by Etest

Compound | MIC [1] | MIC [2] | MIC [3] | MIC [4] | MIC [5] | MIC [6] | MIC [7] | Ratio [8] | Ratio [9]
GENTAMICIN | 0.21 µg/mL | 0.38 µg/mL | 0.38 µg/mL | 0.34 µg/mL | 0.38 µg/mL | 0.29 µg/mL | 32 µg/mL |  | 
CC(=O)N[C@@H]1[C@H](Oc2c3cc4cc2Oc2ccc(cc2Cl)[C@@H](O[C@@H]2O[C@@H](CO)[C@@H](O)[C@H](O)[C@@H]2NC(C)=O)[C@@H]2NC(=O)[C@H](NC(=O)[C@@H]4NC(=O)[C@H]4NC(=O)[C@@H](Cc5ccc(c(Cl)c5)O3)NC(=O)[C@H](N)c3ccc(O)c(c3)Oc3cc(O)cc4c3)c3ccc(O)c(c3)-c3c(O[C@H]4O[C@H](CO)[C@@H](O)[C@@H](O)[C@@H]4O)cc(O)cc3[C@@H](C(=O)O)NC2=O)O[C@@H](CO)[C@@H](O)[C@@H]1O |  | 2 µg/mL (≈ 1.13 µM) |  |  | 3 µg/mL (≈ 1.7 µM) |  | 0.75 µg/mL (≈ 0.424 µM) |  | 
CCCCCCCCCC(=O)N[C@@H](Cc1c[nH]c2ccccc12)C(=O)N[C@H](CC(N)=O)C(=O)N[C@@H](CC(=O)O)C(=O)N[C@@H]1C(=O)NCC(=O)N[C@@H](CCCN)C(=O)N[C@@H](CC(=O)O)C(=O)N[C@H](C)C(=O)N[C@@H](CC(=O)O)C(=O)NCC(=O)N[C@H](CO)C(=O)N[C@@H]([C@H](C)CC(=O)O)C(=O)N[C@@H](CC(=O)c2ccccc2N)C(=O)O[C@@H]1C | 0.46 µg/mL (≈ 0.284 µM) | 2 µg/mL (≈ 1.23 µM) | 1.5 µg/mL (≈ 0.926 µM) | 1.5 µg/mL (≈ 0.926 µM) | 1.5 µg/mL (≈ 0.926 µM) | 0.63 µg/mL (≈ 0.389 µM) | 0.064 µg/mL (≈ 0.0395 µM) | 2.4 | 4
